# Laboratory results published in the M2OR odorant receptor database.
# Target: T1, OR1A1 (Homo sapiens) (UniProt Q9P1Q5)
# T1 sequence (whole entry): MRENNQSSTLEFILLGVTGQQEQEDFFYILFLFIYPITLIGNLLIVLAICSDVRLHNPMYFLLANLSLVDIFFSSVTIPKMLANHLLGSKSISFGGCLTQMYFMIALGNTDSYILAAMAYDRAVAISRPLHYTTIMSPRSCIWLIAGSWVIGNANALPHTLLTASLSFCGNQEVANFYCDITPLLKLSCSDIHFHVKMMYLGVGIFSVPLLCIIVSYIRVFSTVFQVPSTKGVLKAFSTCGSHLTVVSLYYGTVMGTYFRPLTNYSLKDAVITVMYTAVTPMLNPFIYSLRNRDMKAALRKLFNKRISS
# Conditions: stereoisomer not certain
# Outline: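 Each receptor–molecule pair is labelled responsive or non-responsive (inactive) according to whether the original authors judged the measured signal statistically different from baseline. The data were taken from the main text and supplementary material of published papers and checked for typos and inconsistencies. Assay methods differed by source, with transient luciferase assays in mammalian cell lines being common.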
# 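Also: active if original authors judged signal statistically different from baseline.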
smiles,measurement,value
CC=CC(=O)C1=C(C)CCCC1(C)C,odorant receptor agonist call,inactive
